≈ marks a conversion by molar mass, not a printed value.

Three compounds from ChEMBL document CHEMBL4364256, “Design, synthesis and biological evaluation of antimicrobial diarylimine and -amine compounds targeting the interaction between the bacterial NusB and NusE proteins” (Eur J Med Chem, 2019) can be followed below.

The subject of one data set is Bacillus subtilis. The data set is described as follows: Inhibition of N-terminal LgBiT-fused Bacillus subtilis NusB expressed in Escherichia coli BL21(DE3)pLysS interaction with C- terminal SmBiT-fused Bacillus subtilis NusE expressed in Escherichia coli BL21(DE3)pLysS at 100 uM preincubated for 10 mins followed by NusE addition and measured after 10 mins by nano-glo luciferase assay relative to control. The essentials:
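NusB and NusE were mixed 1:1 at 1 µM in PBS, with compound at 100 µM. The read-out was percent inhibition of the NusB-NusE interaction.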

The subject of a further data set is Enterococcus faecium. The data set can be described thus: Antimicrobial activity against Enterococcus faecium ATCC 19433 incubated for 20 hrs by microdilution method. The format is functional. Particulars: ATCC 19433, 20 h. Put shortly:
(§1)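 Broth microdilution MIC testing done following CLSI guidelines.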
(In general: In broth dilution the organism is exposed to a series of concentrations in liquid medium.)

In the next data set the test system is Streptococcus pneumoniae. The data set can be described thus: Antimicrobial activity against Streptococcus pneumoniae ATCC 49619 incubated for 20 hrs by microdilution method. The data set is classed as functional. The note with it: ATCC 49619, 20 h. Put shortly:
as §1

The test system of another data set is Acinetobacter baumannii. The data set is described as follows: Antimicrobial activity against Acinetobacter baumannii ATCC 19606 incubated for 20 hrs by microdilution method. The data set is classed as functional. The note with it: ATCC 19606 = CIP 70.34 = JCM 6841, 20 h. Put shortly: as §1
The test system of another data set is Pseudomonas aeruginosa. The data set can be described thus: Antimicrobial activity against Pseudomonas aeruginosa ATCC 27853 incubated for 20 hrs by microdilution method. The data set is classed as functional. The note with it: ATCC 27853, 20 h. The essentials: as §1
The nature of data set [1]: Cytotoxicity against human A549 cells assessed as reduction in cell viability after 48 to 72 hrs by MTT assay. The data set is classed as cell-based. (Tetrazolium assays rely on reduction of a dye to a coloured formazan, in cell work by metabolically active cells.)
Data set [2] in a line: Cytotoxicity against human HaCaT cells assessed as reduction in cell viability after 48 to 72 hrs by MTT assay. The data set is classed as cell-based.
Data set [3] in a line: Therapeutic index, ratio of CC50 for human A549 cells to 1/2 times MIC for Staphylococcus aureus ATCC 25923. The format is toxicity. Particulars: read-out: TI.
Data set [4] in a line: Therapeutic index, ratio of CC50 for human HaCaT cells to 1/2 times MIC for Staphylococcus aureus ATCC 25923. The format is toxicity. The note with it: read-out: TI.
Data set [5] deals with Staphylococcus aureus. The data set can be described thus: microbe, parasite or virus in culture. The note with it: ATCC 25923, 20 h.
Data set [6] concerns Staphylococcus aureus. The data set is described as follows: microbe, parasite or virus in culture. Particulars: ATCC 29213, 20 h.
The nature of data set [7]: microbe, parasite or virus in culture. The note with it: Enterobacter cloacae, ATCC 13047, 20 h.

The compound `C#Cc1cccc(NCc2cc(Cl)cc(Cl)c2O)c1` returned an inhibition in the data set on Bacillus subtilis of 50.6%. Further, the MIC in the data set with Enterococcus faecium is 32 µg/mL (≈ 110 µM); in the data set with Streptococcus pneumoniae, 256 µg/mL (≈ 876 µM); against Acinetobacter baumannii, above 256 µg/mL; in the data set on Pseudomonas aeruginosa, above 256 µg/mL; against Staphylococcus aureus [5] it was 2 µg/mL (≈ 6.85 µM); in the data set on Staphylococcus aureus [6], 4 µg/mL (≈ 13.7 µM). The MIC in data set [7] is above 256 µg/mL. The CC50 in [1] was 112 µM; in data set [2], 108 µM. Also, the selectivity ratio in data set [3] was determined as 33; in [4] it was 32.

The compound `O=[N+]([O-])c1ccc(O)c(/C=N/c2ccccc2Cl)c1` had an inhibition in the data set on Bacillus subtilis of 45.7%. Further, the MIC in the data set on Enterococcus faecium is above 256 µg/mL; in the data set with Streptococcus pneumoniae it was 64 µg/mL (≈ 231 µM); with Acinetobacter baumannii, 256 µg/mL (≈ 925 µM); in the data set on Pseudomonas aeruginosa it was above 256 µg/mL; in the data set with Staphylococcus aureus [5], 2 µg/mL (≈ 7.23 µM); in the data set with Staphylococcus aureus [6], 16 µg/mL (≈ 57.8 µM). The compound further returned an MIC in data set [7] above 256 µg/mL. Also, the 50% cytotoxic concentration (CC50) came out at 432 µM in data set [1] and 347 µM in data set [2]. For the same compound, the figures for the selectivity ratio in data set [3] and in [4] were 119 and 96, respectively.

In the data set on Bacillus subtilis, `O=[N+]([O-])c1ccc(O)c(/C=N/c2cccc(Cl)c2)c1` showed an inhibition of 66.5%. Besides, the MIC in the data set on Enterococcus faecium is above 256 µg/mL; in the data set on Streptococcus pneumoniae, 64 µg/mL (≈ 231 µM); against Acinetobacter baumannii, 256 µg/mL (≈ 925 µM); against Pseudomonas aeruginosa it was above 256 µg/mL; in the data set with Staphylococcus aureus [5], 2 µg/mL (≈ 7.23 µM); with Staphylococcus aureus [6], 16 µg/mL (≈ 57.8 µM). The MIC in data set [7] was above 256 µg/mL. Further, the CC50 in data set [1] amounted to 274 µM; in data set [2], 250 µM. Further, the selectivity ratio in [3] is 76; in data set [4], 69.

Usually inhibition stands for the drop in the measured response relative to a control, in per cent. Read a low inhibition as a weak effect. For orientation: CC50 means the concentration giving 50% cytotoxicity.
